Assay results gathered from unrelated publications.
Lines come from different studies, so protocols differ.
Target: Rhodopsin kinase GRK1 (GRK1, Homo sapiens, UniProt Q15835)
Residues used in one study (Q15835 1-563): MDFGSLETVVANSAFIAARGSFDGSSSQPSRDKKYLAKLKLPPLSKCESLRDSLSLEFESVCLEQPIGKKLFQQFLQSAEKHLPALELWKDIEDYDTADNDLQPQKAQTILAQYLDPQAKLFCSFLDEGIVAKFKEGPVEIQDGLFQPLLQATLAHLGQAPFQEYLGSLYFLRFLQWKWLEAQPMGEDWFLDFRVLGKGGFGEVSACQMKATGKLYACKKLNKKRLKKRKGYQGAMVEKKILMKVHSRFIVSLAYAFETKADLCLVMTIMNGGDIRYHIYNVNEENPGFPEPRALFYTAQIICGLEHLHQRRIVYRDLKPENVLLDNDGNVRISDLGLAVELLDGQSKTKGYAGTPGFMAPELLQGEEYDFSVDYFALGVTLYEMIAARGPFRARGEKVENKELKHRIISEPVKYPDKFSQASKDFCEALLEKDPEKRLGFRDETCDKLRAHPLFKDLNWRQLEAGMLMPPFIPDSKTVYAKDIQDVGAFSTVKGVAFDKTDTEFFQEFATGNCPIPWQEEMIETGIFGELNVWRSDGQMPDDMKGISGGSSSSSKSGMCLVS

| Structure (SMILES) | observed | technique | tested at | remaining binding [%] |
| --- | --- | --- | --- | --- |
| CN(C)c1nccc(-c2cnn3ncccc23)n1 | binding |  | 1 µM | 79 |
| CN([C@@H]1CCc2c(CC(=O)O)c3cc(S(C)(=O)=O)ccc3n2C1)S(=O)(=O)c1ccc(F)cc1 | cell-free assay | competition with immobilised ligand | 1 µM | 70 |
| N[C@@H]1CCN(c2nccc(-c3cnn4ncccc34)n2)C1 | binding |  | 1 µM | 100 |
| CNC(=O)[C@@H]1CC[C@@H](n2c(-c3ccc4cnccc4c3)nc3ccc(C(=O)NCc4cccc(C(N)=O)c4)cc32)C1 | binding | competition with immobilised ligand | 1 µM | 67 |
| Cc1cnc(Nc2ccc(C(=O)N3CCC(N4CCCC4)CC3)cc2)nc1-c1cc2ccccc2s1 | binding | competition with immobilised ligand | 1 µM | 64 |
| C[C@@H]1CCN(c2nccc(-c3cnn4ncccc34)n2)C1 | binding |  | 1 µM | 77 |
| COc1ncc2cc3ccccc3nc2c1C#N | cell-free assay | competition with immobilised ligand | 5 µM | 98 |
| C[C@@H](c1ccc(-n2cnc3c(N)ncnc32)cc1)N1CCc2nn(C)c(Cc3ccccc3)c2C1=O | binding | competition with immobilised ligand | 0.1 µM | 76 |
| Cn1cc(Cl)c2c(Oc3c(F)cc(Nc4cc(Cl)nc(N)n4)cc3F)ccnc21 | cell-free assay | competition with immobilised ligand | 0.1 µM | 92 |
| O=C(NCCCN1CCOCC1)c1ccc(Nc2nccc(-c3cc4ccccc4s3)n2)cc1 | binding | competition with immobilised ligand | 1 µM | 74 |
| O=C(Nc1c[nH]nc1C(=O)NC1CCNCC1)c1cc(F)cc(F)c1 | binding | competition with immobilised ligand | 1 µM | 83 |
| CC(=O)N1CCC(c2ccc(C(=O)NC3=NCCN3)cc2C(F)(F)F)CC1 | cell-free assay | competition with immobilised ligand | 1 µM | 95 |
| F[C@@H]1CCN(c2nccc(-c3cnn4ncccc34)n2)C1 | binding |  | 1 µM | 100 |
| CS(=O)(=O)NCC[C@H](NC(=O)c1cncc2c1cnn2-c1ccc(F)cc1)c1ccnc(S(C)(=O)=O)c1 | cell-free assay | competition with immobilised ligand | 1 µM | 100 |
| COc1ccnn2ncc(-c3ccnc(N(C)C)n3)c12 | binding |  | 1 µM | 82 |
| COCCOc1nc(-c2ccc(Cl)nc2)nc2c1CN(C(=O)c1ncn3ccccc13)CC2 | cell-free assay | competition with immobilised ligand | 0.1 µM | 100 |
| Nc1ncc2c(n1)-c1c([nH]c3ccc(C#CC4CC4)cc13)CCCC2 | binding | competition with immobilised ligand | 1 µM | 90 |
| CN(C(=O)c1ccccc1)c1cc(N(C)c2ccc3c(c2)CCc2ccc(C(=O)NCCN4CCOCC4)cc2C3=O)ccc1F | cell-free assay | competition with immobilised ligand | 1 µM | 93 |
| FC(F)(F)Oc1cccc(-c2cnc3ccc(-c4ccncc4)nn23)c1 | cell-free assay | competition with immobilised ligand | 5 µM | 38 |
